According to ChEMBL document CHEMBL2163291, “Synthesis of pyrazole peptidomimetics and their inhibition against A549 lung cancer cells” (Bioorg Med Chem Lett, 2012):
pIC50: −log10 of the molar value. Activity calls are given as the source filed them. No cut-off for these calls is given here.

Experiments:
A549 [1] = experiment: Cytotoxicity against human A549 cells assessed cell viability after 48 hrs by SRB assay; type: functional, cell-based; conditions: for pIC50: A549, 48 h
Method in brief: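 A549 cells were treated for 48 h and net growth was measured by sulforhodamine B colorimetric assay. IC50 is the concentration causing a 50% decrease in net cell growth. Test levels were 40, 60 and 80 µM.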

A549 [2] = experiment: Cell cycle arrest in human A549 cells assessed as accumulation at G1 phase at 80 uM after 48 hrs by FACS flow cytometry (reference value: 55.94%); type: functional
A549 [3] = experiment: Induction of autophagy in human A549 cells assessed as increase in LC3-2 level at 80 uM after 48 hrs by Western blot analysis relative to beta-actin; type: functional, cell-based
Method in brief: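 A549 cells were treated at 80 µM for 48 h. LC3-II protein was detected by immunoblot and normalized to β-actin, expressed as percent of control, n = 3.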

A549 [4] = experiment: Induction of apoptosis in human A549 cells assessed as chromatin condensation at 80 uM after 48 hrs by Hoechst 33258 staining-based fluorescent microscopy; type: functional, cell-based
Method in brief: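 A549 cells were exposed to compound at 80 µM for 48 h, then stained with Hoechst 33258. Nuclei were examined by fluorescence microscopy for chromatin condensation and apoptotic bodies, against an untreated control group.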

A549 [5] = experiment: Cell cycle arrest in human A549 cells assessed as accumulation at S phase at 80 uM after 48 hrs by FACS flow cytometry (reference value: 34.67 %); type: functional
A549 [6] = experiment: Induction of necrosis in human A549 cells at 80 uM after 48 hrs by LDH release assay; type: functional, cell-based
Method in brief: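 A549 cells were treated at 80 µM, or with 0.1% DMSO or left untreated as control, for 48 h. LDH release into the cells' surroundings served as the necrosis read-out, n = 3, mean ± SE.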

A549 [7] = experiment: Cell cycle arrest in human A549 cells assessed as accumulation at G2 phase at 80 uM after 48 hrs by FACS flow cytometry (reference value: 9.39 %); type: functional
A549 [8] = experiment: Cytotoxicity against human A549 cells assessed as cell viability at 40 uM after 48 hrs by SRB assay; type: functional, cell-based
Method in brief: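 A549 cells were treated at 40, 60 or 80 µM, or left untreated (control), for 48 h. Viability was read by sulforhodamine B colorimetric assay against untreated cells, n = 3, mean ± SE.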

SMILES | pIC50 (A549 [1]) | Activity (A549 [2]) [%] | Activity (A549 [3]) | Activity (A549 [4]) | Activity (A549 [5]) [%] | Activity (A549 [6]) | Activity (A549 [7]) [%] | Activity (A549 [1]) | Activity (A549 [8])
O=c1[nH]cc(F)c(=O)[nH]1 [FLUOROURACIL] | 5.38 |  |  |  |  |  |  |  | 
CCOC(=O)CNC(=O)c1cc(-c2ccc(Cl)cc2)nn1Cc1ccccc1 |  | 57.39 | Active | Active | 34.04 | inactive | 8.57 |  | 
CCOC(=O)[C@@H](CO)NC(=O)c1cc(-c2ccc(Cl)cc2)nn1Cc1ccc(C(C)(C)C)cc1 | 4.41 | 79.54 | Active | Active | 19.53 | inactive | 0.92 | Dose-dependent effect | Active
CCOC(=O)CNC(=O)c1cc(-c2ccc(Cl)cc2)nn1Cc1ccc(C(C)(C)C)cc1 | 4.20 | 76.06 | Active | Active | 19.91 | inactive | 4.04 | Dose-dependent effect | 
CCOC(=O)[C@@H](CO)NC(=O)c1cc(-c2ccccc2)nn1Cc1ccccc1 | 4.25 | 57.48 | Active | Active | 34.44 | inactive | 8.08 | Dose-dependent effect | 
CCOC(=O)[C@@H](CO)NC(=O)c1cc(-c2ccccc2)nn1Cc1ccc(C(C)(C)C)cc1 | 4.44 | 72.31 | Active | Active | 21.63 | inactive | 6.06 | Dose-dependent effect | Active
CCOC(=O)[C@@H](CO)NC(=O)c1cc(-c2ccc(Cl)cc2)nn1Cc1ccccc1 | 4.25 | 59.23 | Active | Active | 40.08 | inactive | 0.69 | Dose-dependent effect | 
CCOC(=O)[C@@H](CS)NC(=O)c1cc(-c2ccc(Cl)cc2)nn1Cc1ccccc1 |  | 60.2 | Active | Active | 32.55 | inactive | 7.25 |  | 
